Data reported in ChEMBL document CHEMBL1155078, “From phenothiazine to 3-phenyl-1,4-benzothiazine derivatives as inhibitors of the Staphylococcus aureus NorA multidrug efflux pump” (J Med Chem, 2008).
In brackets after ≈: the same amount, converted by molar mass. Activity calls are given as the source filed them. No cut-off for these calls is given here.

How the values were obtained:
Staphylococcus aureus [1] = assay: Antibacterial activity against wild type Staphylococcus aureus ATCC 25923 by microdilution technique; type: functional
Procedure, shortened: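 MICs determined in duplicate by broth microdilution following CLSI guidelines.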

[2] = molecular target: T1, Quinolone resistance protein NorA (Staphylococcus aureus) (UniProt P0A0J7); assay: Inhibition of NorA pump-mediated ethidium bromide efflux in Staphylococcus aureus K1199B at 50 uM by fluorimetric analysis
T1 sequence (whole entry): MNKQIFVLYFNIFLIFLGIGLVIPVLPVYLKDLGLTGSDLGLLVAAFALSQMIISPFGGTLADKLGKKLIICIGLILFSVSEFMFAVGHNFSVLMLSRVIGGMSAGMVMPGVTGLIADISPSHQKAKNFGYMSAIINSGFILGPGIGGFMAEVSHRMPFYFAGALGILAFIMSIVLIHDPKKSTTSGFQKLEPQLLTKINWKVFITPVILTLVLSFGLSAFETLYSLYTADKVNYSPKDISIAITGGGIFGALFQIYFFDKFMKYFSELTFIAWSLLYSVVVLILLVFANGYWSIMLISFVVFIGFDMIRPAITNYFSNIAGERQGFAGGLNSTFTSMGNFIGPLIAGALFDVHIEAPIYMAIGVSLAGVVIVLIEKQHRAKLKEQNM
Procedure, shortened: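 Loss of ethidium bromide from norA-overexpressing S. aureus SA-1199B measured fluorometrically with test agent at 50 µM. Run in duplicate; read-out is the mean total efflux over a 5 min time course.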

Staphylococcus aureus [3] = assay: Antibacterial activity against Staphylococcus aureus K1199B at 50 uM by microdilution technique; type: functional, organism-based
[4] = molecular target: T1, Quinolone resistance protein NorA (Staphylococcus aureus); assay: Inhibition of NorA in Staphylococcus aureus ATCC 25923 assessed as fold reduction of ciprofloxacin MIC at 25 ug/mL by microdilution technique
Procedure, shortened: (§1)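 Ciprofloxacin MICs were measured in duplicate by broth microdilution following CLSI guidelines. They were determined alone and with scalar dilutions of freshly prepared test compound, which was added at the fixed concentration stated in the line. The result is the fold decrease in the ciprofloxacin MIC when compound is present.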

[5] = molecular target: T1, Quinolone resistance protein NorA (Staphylococcus aureus); assay: Inhibition of NorA overexpressing Staphylococcus aureus K2378 assessed as fold reduction of ciprofloxacin MIC at 6.25 ug/mL by microdilution technique; procedure, shortened: as §1
[6] = molecular target: T1, Quinolone resistance protein NorA (Staphylococcus aureus); assay: Inhibition of NorA overexpressing Staphylococcus aureus K2378 assessed as fold reduction of ciprofloxacin MIC at 12.5 ug/mL by microdilution technique; procedure, shortened: as §1
[7] = molecular target: T1, Quinolone resistance protein NorA (Staphylococcus aureus); assay: Inhibition of NorA overexpressing Staphylococcus aureus K2378 assessed as fold reduction of ciprofloxacin MIC at 25 ug/mL by microdilution technique; procedure, shortened: as §1
[8] = Lipophilicity, log P of the compound; type: physicochemical; settings: octanol/water
[9] = molecular target: T1, Quinolone resistance protein NorA (Staphylococcus aureus); assay: Inhibition of NorA deficient Staphylococcus aureus K1902 assessed as fold reduction of ciprofloxacin MIC at 25 ug/mL by microdilution technique
Staphylococcus aureus [10] = assay: Antibacterial activity against norA expressing Staphylococcus aureus K1902 by microdilution technique
Staphylococcus aureus [11] = assay: Antibacterial activity against norA deficient Staphylococcus aureus K2378 by microdilution technique
Staphylococcus aureus [12] = assay: microbe, parasite or virus in culture; settings: ATCC 25923
[13] = molecular target: T1, Quinolone resistance protein NorA (Staphylococcus aureus); assay: Inhibition of NorA deficient Staphylococcus aureus K1902 assessed as fold reduction of ciprofloxacin MIC at 12.5 ug/mL by microdilution technique

Structure (SMILES)	MIC (Staphylococcus aureus [1]) [µg/mL]	inhibition [2] [%]	Activity (Staphylococcus aureus [3])	fold change (FC) [4]	fold change (FC) [5]	fold change (FC) [6]	fold change (FC) [7]	logP [8]	fold change (FC) [9]	MIC (Staphylococcus aureus [10]) [µg/mL]	MIC (Staphylococcus aureus [11]) [µg/mL]	MIC (Staphylococcus aureus [12]) [µg/mL]	fold change (FC) [13]
FC(F)(F)c1ccc2c(c1)N=C(c1ccccc1)CS2	32 (≈ 109 µM)	8.4	inactive	2	4	16	16						
COc1ccc(C2=Nc3ccccc3SC2)cc1	> 512	19.5	inactive	> 8	2	4	16	3.1					
COc1ccc(C2CSc3ccccc3N2)cc1 (configuration not stated)	> 128	10.4	inactive	2	4	4	8						
Clc1ccc(C2=Nc3ccccc3SC2)cc1	64 (≈ 246 µM)			4			4		4				
O=S1(=O)C=C(c2ccccc2)Nc2ccccc21	128 (≈ 497 µM)			2			2						
CCCOc1ccc(C2=Nc3ccccc3SC2)cc1	128 (≈ 452 µM)	84.7	inactive	> 8			4	4					
CN(C)CCCN1c2ccccc2Sc2ccc(Cl)cc21 [CHLORPROMAZINE]	128 (≈ 401 µM)	81					8	5.2	> 4				
COc1ccccc1C1=Nc2ccccc2SC1	64 (≈ 251 µM)	0	inactive	4			8	2.9					
Fc1ccc(C2=Nc3ccccc3SC2)cc1	64 (≈ 263 µM)	0	inactive	4	2	2	16	3.2	2				
O=[N+]([O-])c1ccc(C2=Nc3ccccc3SC2)cc1	> 128	19.6	inactive	2			2						
COc1cccc(C2=Nc3ccccc3SC2)c1	64 (≈ 251 µM)			4			8						
O=C(O)c1cn(C2CC2)c2cc(N3CCNCC3)c(F)cc2c1=O [CIPROFLOXACIN]										0.12 (≈ 0.362 µM)	2 (≈ 6.04 µM)	0.5 (≈ 1.51 µM)	
CSc1ccc(C2CSc3ccccc3N2)cc1 (configuration not stated)	> 128	28.2	inactive	> 8	8	8	16	4.5					
O=[N+]([O-])c1ccc(C2=Nc3cc(C(F)(F)F)ccc3SC2)cc1	32 (≈ 94.6 µM)	69.7	inactive	> 8	8	16	> 32	3.9	2				2
CC(C)CCOc1ccc(C2=Nc3ccccc3SC2)cc1	> 128	16.9	inactive	4			2						
COc1ccc(C2=Nc3ccccc3SC2)cc1OC	128 (≈ 449 µM)	22.8	inactive	4	2	4	16		2				
COc1ccc(C2=Nc3cc(C(F)(F)F)ccc3SC2)cc1	64 (≈ 198 µM)			2			8						
CCCOc1ccc(C2=CSc3ccccc3N2C)cc1	> 512	0	inactive				4						
COC(=O)[C@H]1[C@H]2C[C@@H]3c4[nH]c5cc(OC)ccc5c4CCN3C[C@H]2C[C@@H](OC(=O)c2cc(OC)c(OC)c(OC)c2)[C@@H]1OC [RESERPINE]	128 (≈ 210 µM)			2			4	4	2				
O=S1(=O)C=C(c2ccc(Cl)cc2)Nc2ccccc21	128 (≈ 439 µM)			4			2						
c1ccc(C2=Nc3ccccc3SC2)cc1	> 512	0	inactive	8				3					
COc1cc(C2=Nc3ccccc3SC2)cc(OC)c1OC	32 (≈ 101 µM)	23.6	inactive	4	2	4	16						
Cc1ccc(C2=Nc3ccccc3SC2)cc1	64 (≈ 267 µM)			4					8				
